Measured values collected from several papers.

| SMILES | target or system | test | system | setting | measurement | value |
| --- | --- | --- | --- | --- | --- | --- |
| Cc1cc(S(=O)(=O)N[C@]2(C)C[C@@H](N3CCN(CC4CCN(c5ccc6c(c5F)n(C)c(=O)n6C5CCC(=O)NC5=O)CC4)CC3)C2)ccc1Nc1ncc(C(F)(F)F)c(N2CCC[C@](C)(O)C2)n1 (stereo partly drawn) | MDCK | – | Caco-2 | 1 µM, 2 h, pH 7.4 | Papp A→B | 1.5 ×10⁻⁶ cm/s |
| C[C@H]1Oc2cc(cnc2N)-c2c(nn(C)c2C#N)CN(C)C(=O)c2ccc(F)cc21 | – | – | male Sprague-Dawley rat, brain | oral, 10 mg/kg, 24 h, single dose | concentration | 16.4 ng/g |
| O=C(O)COc1cccc(-c2nc(Nc3ccc4[nH]ncc4c3)c3ccccc3n2)c1 | Solute carrier family 22 member 6 (SLC22A6, Homo sapiens, UniProt Q4U2R8) | transporter uptake, inhibitor, radiometric | – | – | IC50 | > 500 µM |
| CC(=O)N1N=C(c2ccc(NC(=O)CN3CCN(c4ccc(Cl)cc4)CC3)cc2)CC1c1ccc(C)cc1 (stereo not drawn) | MCF-10A | cell growth or viability, MTT | – | 50 µM, 96 h | viability | 89% |
| O=c1c2ccc(OCc3cccc(OC(F)(F)F)c3)cc2[nH]c2ccc(Cl)c(F)c12 | – | metabolic stability | mouse, liver microsomes | 1 µM, pH 7.4 | half-life | > 60 min |
| COc1ccc(C2CC(c3ccc(NC(=O)CN4CCN(c5ccc(OC)cc5)CC4)cc3)=NN2C(C)=O)cc1 (stereo not drawn) | MCF-10A | cell growth or viability, MTT | – | 50 µM, 96 h | viability | 92% |
| Cc1cc(S(=O)(=O)NC2CC(N3CCN(CC4CCN(c5ccc(NC6CCC(=O)NC6=O)cc5C)CC4)CC3)C2)ccc1Nc1ncc(C(F)(F)F)c(N2CCC[C@](C)(O)C2)n1 (stereo partly drawn) | MDCK | – | Caco-2 | 1 µM, 2 h, pH 7.4 | Papp A→B | 3.5 ×10⁻⁶ cm/s |
| CCCN(CCC)CCOc1ccc2c(=O)c3c([nH]c2c1)CCCC3 | – | metabolic stability | mouse, liver microsomes | 1 µM, pH 7.4 | half-life | 26.9 min |
| O=C(CN1CCN(c2ccc(Cl)cc2)CC1)Nc1ccc(C(=O)C=Cc2ccccc2)cc1 | MCF-10A | cell growth or viability, MTT | – | 50 µM, 96 h | viability | 85% |
| Cc1cc(S(=O)(=O)NC2CC(N3CCN(CC4CCN(c5ccc6c(c5F)n(C)c(=O)n6C5CCC(=O)NC5=O)CC4)CC3)C2)ccc1Nc1ncc(C(F)(F)F)c(N2CCCC(C)(O)C2)n1 (stereo not drawn) | MDCK | – | Caco-2 | 1 µM, 2 h, pH 7.4 | Papp A→B | 1.9 ×10⁻⁶ cm/s |
| O=c1c2c([nH]c3cccc(Oc4ccc(OC(F)(F)F)cc4)c13)CCCC2 | – | metabolic stability | mouse, liver microsomes | 1 µM, pH 7.4 | half-life | 11.9 min |
| Cc1ccc(-c2nn(-c3ccccc3)cc2C=Nc2c(N)nc(S)nc2O)cc1 | MCF-10A | cell growth or viability | – | 48 h | CC50 | > 20 µM |
| COc1ccc(N2CCN(CC(=O)Nc3ccc(C(=O)C=Cc4ccc(Br)cc4)cc3)CC2)cc1 | MCF-10A | cell growth or viability, MTT | – | 50 µM, 96 h | viability | 90% |
| Nc1nc(S)nc(O)c1N=Cc1cn(-c2ccccc2)nc1-c1ccc(Cl)cc1 | MCF-10A | cell growth or viability | – | 48 h | CC50 | > 40 µM |
| O=c1c2ccc(OCc3cccc(C(F)(F)F)c3)cc2[nH]c2ccc(Cl)c(F)c12 | – | metabolic stability | mouse, liver microsomes | 1 µM, pH 7.4 | half-life | > 60 min |
| CNS(=O)(=O)c1ccc(Nc2ncc3cc(Cl)c(=O)n(C4CCCC4)c3n2)c(C)c1 | MDCK | – | Caco-2 | 1 µM, 2 h, pH 7.4 | Papp A→B | 3.6 ×10⁻⁶ cm/s |
| CCCN(CCC)CCNc1ccc2c(=O)c3c([nH]c2c1)CCCC3 | – | metabolic stability | mouse, liver microsomes | 1 µM, pH 7.4 | half-life | 16.9 min |
| Cc1cc(S(=O)(=O)NC2CC(N3CCN(CC4CCN(c5cccc6c5n(C)c(=O)n6C5CCC(=O)NC5=O)CC4)C4(CC4)C3)C2)ccc1Nc1ncc(C(F)(F)F)c(N2CCC[C@](C)(O)C2)n1 (stereo partly drawn) | MDCK | – | Caco-2 | 1 µM, 2 h, pH 7.4 | Papp A→B | 0.7 ×10⁻⁶ cm/s |
| COc1ccc(C2CC(c3ccc(NC(=O)CN4CCN(c5ccc(Cl)cc5)CC4)cc3)=NN2C(C)=O)cc1 (stereo not drawn) | MCF-10A | cell growth or viability, MTT | – | 50 µM, 96 h | viability | 86% |
| Cc1cc(S(=O)(=O)N[C@H]2CC[C@H](N3CCN(CC4CCN(c5cccc6c5n(C)c(=O)n6C5CCC(=O)NC5=O)CC4)CC3)CC2)ccc1Nc1ncc(C(F)(F)F)c(N2CCC[C@](C)(O)C2)n1 (stereo partly drawn) | MDCK | – | Caco-2 | 1 µM, 2 h, pH 7.4 | Papp A→B | 0.7 ×10⁻⁶ cm/s |
| COc1ccc(N2CCN(CC(=O)Nc3ccc(C(=O)C=Cc4ccco4)cc3)CC2)cc1 | MCF-10A | cell growth or viability, MTT | – | 50 µM, 96 h | viability | 82% |
| O=c1c2ccc(OCc3cccc(OC(F)(F)F)c3)cc2[nH]c2cc(Cl)cc(F)c12 | – | metabolic stability | mouse, liver microsomes | 1 µM, pH 7.4 | half-life | > 60 min |
| Cc1cc(S(=O)(=O)NC2CC(N3CCN(CC4CCN(c5cccc6c5n(C)c(=O)n6C5CCC(=O)NC5=O)CC4)CC3)C2)ccc1Nc1ncc(C(F)(F)F)c(N2CCC[C@](C)(O)C2)n1 (stereo partly drawn) | MDCK | – | Caco-2 | 1 µM, 2 h, pH 7.4 | Papp A→B | 1.2 ×10⁻⁶ cm/s |
| COc1ccc(N2CCN(CC(=O)Nc3ccc(C4=NN(C(C)=O)C(c5cc(OC)c(OC)c(OC)c5)C4)cc3)CC2)cc1 (stereo not drawn) | MCF-10A | cell growth or viability, MTT | – | 50 µM, 96 h | viability | 91% |
| CC(C)(C)OC(=O)N1CCC(Oc2ccc3c(=O)c4c(F)cc(Cl)cc4[nH]c3c2)CC1 | – | metabolic stability | mouse, liver microsomes | 1 µM, pH 7.4 | half-life | > 60 min |
| O=C(CN1CCN(c2ccc(Cl)cc2)CC1)Nc1ccc(C(=O)C=Cc2ccco2)cc1 | MCF-10A | cell growth or viability, MTT | – | 50 µM, 96 h | viability | 90% |
| CN(C)CCOc1ccc2c(=O)c3c([nH]c2c1)CCCC3 | – | metabolic stability | mouse, liver microsomes | 1 µM, pH 7.4 | half-life | 34.3 min |
